Source: ChEMBL document CHEMBL4177560, “Functional evaluation of synthetic flavonoids and chalcones for potential antiviral and anticancer properties” (Bioorg Med Chem Lett, 2017)
Converted amounts (≈) assume the structure as drawn. The source made the active and inactive calls. The rule behind the calls is not given here.

Target: Serine/threonine-protein kinase mTOR (Homo sapiens) (UniProt P42345)
Experiment: Inhibition of mTOR signaling pathway in human Huh7.5 cells assessed as reduction in S6K1 levels at 0.5 to 10 uM after 72 hrs by Western blot analysis
Format: cell-based
Conditions: not given
How it was run: (§1)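 Naïve, HCV-free Huh7.5 cells were incubated with increasing compound concentrations. Western blot analysis covered phospho-rps6, total rps6, S6K1 and actin.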

Structure (SMILES) | inhibition
COc1ccc(C#CC(=O)c2cc(Br)cc(Br)c2O)cc1OC | Active

Target: Serine/threonine-protein kinase mTOR (Homo sapiens) (UniProt P42345)
Experiment: Inhibition of mTOR signaling pathway (unknown origin) in human GS5 cells infected with HCV genotype 1b assessed as reduction in ratio of viral NS3 to cellular GAPDH protein level at 5 uM after 72 hrs by Western blot analysis relative to control
Format: cell-based
Conditions: not given
How it was run: (§2)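 SGR2a (genotype 2a) or GS5 (genotype 1b) replicon cells were treated for 72 h, either at a single 10 μM dose or at increasing concentrations. Extracted proteins were blotted for NS3 and GAPDH, and blots plus repeats were quantified densitometrically as NS3:GAPDH ratio versus DMSO control (100%).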

Structure (SMILES) | inhibition
COc1ccc(C#CC(=O)c2cc(Br)cc(Br)c2O)cc1OC | 50%
COc1ccc(C#CC(=O)c2cc(Cl)cc(Cl)c2O)cc1OC | Active
COc1cc(O)c(C(=O)C#Cc2cc(OC)c(OC)c(OC)c2)c(OC)c1 | 50%

Target: Serine/threonine-protein kinase mTOR (Homo sapiens) (UniProt P42345)
Experiment: Inhibition of mTOR signaling pathway (unknown origin) in sub-genomic replicon 2A cells assessed as reduction in ratio of phosphorylated rps6 protein level to rps6 protein level after 72 hrs by Western blot analysis
Conditions: not given
How it was run: (§3)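 SGR2a replicon cells were incubated with increasing compound concentrations for 72 h. Western blots were run for total rps6, phospho-rps6, phospho-S6K1 and GAPDH, and blots plus repeats were quantified as p-rps6 relative to GAPDH or to total rps6.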

Structure (SMILES) | inhibition
COc1cc(O)c(C(=O)C#Cc2cc(OC)c(OC)c(OC)c2)c(OC)c1 | Active

Target: Serine/threonine-protein kinase mTOR (Homo sapiens) (UniProt P42345)
Experiment: Inhibition of mTOR signaling pathway in human Huh7.5 cells infected with FLAG-tagged HCV genotype 2a JFH-1 assessed as reduction in ratio of viral NS3 to cellular GAPDH protein level up to 50 uM after 72 hrs by Western blot analysis
Format: cell-based
Conditions: not given
How it was run: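 Huh7.5 cells were infected with genotype 2a JFH1-FLAG and co-treated at up to 50 μM for 72 h. NS3 and GAPDH were read by Western blot, and the NS3:GAPDH ratio was expressed relative to DMSO-treated cells.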

Structure (SMILES) | inhibition
COc1cc(-c2oc3c([N+](=O)[O-])cc(C)cc3c(=O)c2O)cc(OC)c1OC | inactive
COc1ccc(-c2oc3c([N+](=O)[O-])cc(C)cc3c(=O)c2O)cc1OC | inactive
COc1ccc(C#CC(=O)c2cc(Br)cc(Br)c2O)cc1OC | Active
COc1cc(-c2oc3c(Br)cc(Br)cc3c(=O)c2O)cc(OC)c1OC | inactive
COc1cc(C#CC(=O)c2cc(Cl)cc(Cl)c2O)cc(OC)c1OC | Active
CCCCCc1c(OC)cc(OC)c(C(=O)C#Cc2cc(OC)c(OC)c(OC)c2)c1O | inactive
COc1cc(-c2cc(=O)c3cc(C)cc([N+](=O)[O-])c3o2)cc(OC)c1OC | inactive
COc1ccc(C#CC(=O)c2cc(C)cc([N+](=O)[O-])c2O)cc1OC | Active
COc1ccc(-c2cc(=O)c3cc(Br)cc(Br)c3o2)cc1OC | inactive
COc1ccc(-c2cc(=O)c3cc(C)cc([N+](=O)[O-])c3o2)cc1OC | inactive
COc1cc(-c2cc(=O)c3cc(Cl)cc(Cl)c3o2)cc(OC)c1OC | inactive
COc1ccc(C#CC(=O)c2cc(Cl)cc(Cl)c2O)cc1OC | Active
COc1ccc(-c2oc3c(Cl)cc(Cl)cc3c(=O)c2O)cc1OC | inactive
COc1cc(OC)c(C(=O)C#Cc2cc(OC)c(OC)c(OC)c2)c(O)c1C | Active
COc1cc(O)c(C(=O)C#Cc2cc(OC)c(OC)c(OC)c2)c(OC)c1 | Active
COc1cc(-c2oc3c(Cl)cc(Cl)cc3c(=O)c2O)cc(OC)c1OC | inactive
COc1ccc(-c2oc3c(Br)cc(Br)cc3c(=O)c2O)cc1OC | inactive

Tested on: Hepatitis C virus
Experiment: Antiviral activity against HCV genotype 2a infected in human Huh7.5 cells electroporated with viral RNA assessed as […] reduction in ratio of viral NS3 to cellular GAPDH protein level up to 50 uM after 72 hrs by Western blot analysis
Conditions: Hepacivirus hominis

Structure (SMILES) | Activity
COc1ccc(C#CC(=O)c2cc(Br)cc(Br)c2O)cc1OC | inactive
COc1ccc(C#CC(=O)c2cc(C)cc([N+](=O)[O-])c2O)cc1OC | inactive
COc1ccc(C#CC(=O)c2cc(Cl)cc(Cl)c2O)cc1OC | inactive
COc1cc(O)c(C(=O)C#Cc2cc(OC)c(OC)c(OC)c2)c(OC)c1 | inactive

Target: Serine/threonine-protein kinase mTOR (Homo sapiens) (UniProt P42345)
Experiment: Inhibition of mTOR signaling pathway (unknown origin) in human GS5 cells infected with HCV genotype 1b assessed as reduction in ratio of viral NS3 to cellular GAPDH protein level at 0.5 to 1 uM after 72 hrs by Western blot analysis relative to control
Format: cell-based
Conditions: not given
How it was run: as §2

Structure (SMILES) | inhibition
COc1ccc(C#CC(=O)c2cc(Br)cc(Br)c2O)cc1OC | inactive
COc1ccc(C#CC(=O)c2cc(Cl)cc(Cl)c2O)cc1OC | inactive
COc1cc(O)c(C(=O)C#Cc2cc(OC)c(OC)c(OC)c2)c(OC)c1 | inactive

Target: Serine/threonine-protein kinase mTOR (Homo sapiens) (UniProt P42345)
Experiment: Inhibition of mTOR signaling pathway in human GS5 cells infected with HCV genotype 1b assessed as reduction in ratio of viral NS3 to cellular GAPDH protein level at 10 uM after 72 hrs by Western blot analysis
Format: cell-based
Conditions: not given
How it was run: as §2

Structure (SMILES) | inhibition
COc1ccc(C#CC(=O)c2cc(Br)cc(Br)c2O)cc1OC | Active
COc1cc(C#CC(=O)c2cc(Cl)cc(Cl)c2O)cc(OC)c1OC | Active
CCCCCc1c(OC)cc(OC)c(C(=O)C#Cc2cc(OC)c(OC)c(OC)c2)c1O | Active
COc1ccc(C#CC(=O)c2cc(C)cc([N+](=O)[O-])c2O)cc1OC | Active
COc1ccc(C#CC(=O)c2cc(Cl)cc(Cl)c2O)cc1OC | Active
COc1cc(OC)c(C(=O)C#Cc2cc(OC)c(OC)c(OC)c2)c(O)c1C | Active
COc1cc(O)c(C(=O)C#Cc2cc(OC)c(OC)c(OC)c2)c(OC)c1 | Active

Target: Serine/threonine-protein kinase mTOR (Homo sapiens) (UniProt P42345)
Experiment: Inhibition of mTOR signaling pathway (unknown origin) in sub-genomic replicon 2A cells assessed as reduction in ratio of viral NS3 to cellular GAPDH protein level at 10 uM after 72 hrs by Western blot analysis
Conditions: not given
How it was run: as §2

Structure (SMILES) | inhibition
COc1ccc(C#CC(=O)c2cc(Br)cc(Br)c2O)cc1OC | Active
COc1cc(C#CC(=O)c2cc(Cl)cc(Cl)c2O)cc(OC)c1OC | Active
CCCCCc1c(OC)cc(OC)c(C(=O)C#Cc2cc(OC)c(OC)c(OC)c2)c1O | Active
COc1ccc(C#CC(=O)c2cc(C)cc([N+](=O)[O-])c2O)cc1OC | Active
COc1ccc(C#CC(=O)c2cc(Cl)cc(Cl)c2O)cc1OC | Active
COc1cc(OC)c(C(=O)C#Cc2cc(OC)c(OC)c(OC)c2)c(O)c1C | Active
COc1cc(O)c(C(=O)C#Cc2cc(OC)c(OC)c(OC)c2)c(OC)c1 | Active

Target: Serine/threonine-protein kinase mTOR (Homo sapiens) (UniProt P42345)
Experiment: Inhibition of mTOR signaling pathway (unknown origin) in sub-genomic replicon 2A cells assessed as reduction in ratio of phosphorylated S6K1 protein level at 0.1 uM after 72 hrs by Western blot analysis
Conditions: not given
How it was run: as §3

Structure (SMILES) | inhibition
COc1ccc(C#CC(=O)c2cc(Br)cc(Br)c2O)cc1OC | Active

Target: Serine/threonine-protein kinase mTOR (Homo sapiens) (UniProt P42345)
Experiment: Inhibition of mTOR signaling pathway (unknown origin) in sub-genomic replicon 2A cells assessed as reduction in ratio of viral NS3 to cellular GAPDH protein level at 5 uM after 72 hrs by Western blot analysis relative to control
Conditions: not given
How it was run: as §2

Structure (SMILES) | inhibition
COc1ccc(C#CC(=O)c2cc(Br)cc(Br)c2O)cc1OC | 50%
COc1ccc(C#CC(=O)c2cc(Cl)cc(Cl)c2O)cc1OC | Active
COc1cc(O)c(C(=O)C#Cc2cc(OC)c(OC)c(OC)c2)c(OC)c1 | 50%

Tested on: MDA-MB-231
Experiment: Inhibition of estradiol-induced proliferation in human MDA-MB-231 cells after 72 hrs by Cell-titer-Glo assay
Format: functional, cell-based
Conditions: MDA-MB-231, 72 h

Structure (SMILES) | IC50 [µg/mL]
COc1ccc(-c2oc3c([N+](=O)[O-])cc(C)cc3c(=O)c2O)cc1OC | > 35.7
Cl.O=C(c1ccc(OCCN2CCCCC2)cc1)c1c(-c2ccc(O)cc2)sc2cc(O)ccc12 [RALOXIFENE HYDROCHLORIDE] | 11.2
COc1ccc(C#CC(=O)c2cc(C)cc([N+](=O)[O-])c2O)cc1OC | 0.99 (≈ 2.9 µM)
COc1ccc(C#CC(=O)c2cc(Cl)cc(Cl)c2O)cc1OC | 1.98 (≈ 5.64 µM)
COc1ccc(-c2oc3c(Cl)cc(Cl)cc3c(=O)c2O)cc1OC | > 36.7

Target: Serine/threonine-protein kinase mTOR (Homo sapiens) (UniProt P42345)
Experiment: Inhibition of mTOR signaling pathway in human Huh7.5 cells assessed as reduction in rps6 protein levels at 0.5 to 10 uM after 72 hrs by Western blot analysis
Format: cell-based
Conditions: not given
How it was run: as §1

Structure (SMILES) | inhibition
COc1ccc(C#CC(=O)c2cc(Br)cc(Br)c2O)cc1OC | Active

Target: Serine/threonine-protein kinase mTOR (Homo sapiens) (UniProt P42345)
Experiment: Inhibition of mTOR signaling pathway (unknown origin) in sub-genomic replicon 2A cells assessed as reduction in ratio of viral NS3 to cellular GAPDH protein level at 0.5 to 1 uM after 72 hrs by Western blot analysis relative to control
Conditions: not given
How it was run: as §2

Structure (SMILES) | inhibition
COc1ccc(C#CC(=O)c2cc(Br)cc(Br)c2O)cc1OC | inactive
COc1ccc(C#CC(=O)c2cc(Cl)cc(Cl)c2O)cc1OC | inactive
COc1cc(O)c(C(=O)C#Cc2cc(OC)c(OC)c(OC)c2)c(OC)c1 | inactive

Tested on: Hepatitis C virus
Experiment: Antiviral activity against HCV genotype 1b infected in human GS5 cells assessed as reduction in viral RNA level at 0.1 to 10 uM after 72 hrs by qPCR analysis
Format: functional, organism-based
Conditions: Hepacivirus hominis
How it was run: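 GS5 genotype 1b replicon cells were treated for 72 h across 0.1–10 μM. Total RNA was extracted, and HCV RNA and GAPDH mRNA were quantified by qPCR with HCV-specific primers.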

Structure (SMILES) | Activity
COc1cc(O)c(C(=O)C#Cc2cc(OC)c(OC)c(OC)c2)c(OC)c1 | inactive

Tested on: Ishikawa
Experiment: Inhibition of estradiol-induced proliferation in human Ishikawa cells after 72 hrs by Cell-titer-Glo assay
Format: functional, cell-based
Conditions: not given

Structure (SMILES) | IC50 [µg/mL]
COc1ccc(-c2oc3c([N+](=O)[O-])cc(C)cc3c(=O)c2O)cc1OC | > 35.7
Cl.O=C(c1ccc(OCCN2CCCCC2)cc1)c1c(-c2ccc(O)cc2)sc2cc(O)ccc12 [RALOXIFENE HYDROCHLORIDE] | 10.5
COc1ccc(C#CC(=O)c2cc(C)cc([N+](=O)[O-])c2O)cc1OC | 1.43 (≈ 4.19 µM)
COc1ccc(C#CC(=O)c2cc(Cl)cc(Cl)c2O)cc1OC | 5.85 (≈ 16.7 µM)
COc1ccc(-c2oc3c(Cl)cc(Cl)cc3c(=O)c2O)cc1OC | > 36.7

Tested on: Hepatitis C virus
Experiment: Antiviral activity against HCV genotype 2a infected in human Huh7.5 cells assessed as reduction in viral RNA level at 0.1 to 10 uM after 72 hrs by qPCR analysis
Format: functional, organism-based
Conditions: Hepacivirus hominis

Structure (SMILES) | Activity
COc1ccc(C#CC(=O)c2cc(Br)cc(Br)c2O)cc1OC | Active
COc1cc(O)c(C(=O)C#Cc2cc(OC)c(OC)c(OC)c2)c(OC)c1 | Active

Tested on: MCF7
Experiment: Inhibition of estradiol-induced proliferation in human MCF7 cells after 72 hrs by Cell-titer-Glo assay
Format: functional, cell-based
Conditions: MCF7, 72 h

Structure (SMILES) | IC50 [µg/mL]
COc1ccc(-c2oc3c([N+](=O)[O-])cc(C)cc3c(=O)c2O)cc1OC | > 35.7
Cl.O=C(c1ccc(OCCN2CCCCC2)cc1)c1c(-c2ccc(O)cc2)sc2cc(O)ccc12 [RALOXIFENE HYDROCHLORIDE] | 0.98
COc1ccc(C#CC(=O)c2cc(C)cc([N+](=O)[O-])c2O)cc1OC | 2.24 (≈ 6.56 µM)
CC/C(=C(\c1ccc(O)cc1)c1ccc(OCCN(C)C)cc1)c1ccccc1 [AFIMOXIFENE] | 0.95 (≈ 2.45 µM)
COc1ccc(C#CC(=O)c2cc(Cl)cc(Cl)c2O)cc1OC | 3.3 (≈ 9.4 µM)
COc1ccc(-c2oc3c(Cl)cc(Cl)cc3c(=O)c2O)cc1OC | > 36.7

Target: Serine/threonine-protein kinase mTOR (Homo sapiens) (UniProt P42345)
Experiment: Inhibition of mTOR signaling pathway (unknown origin) in sub-genomic replicon 2A cells assessed as reduction in ratio of phosphorylated rps6 protein level to rps6 protein level at 0.5 to 10 uM after 72 hrs by Western blot analysis relative to control
Conditions: not given
How it was run: as §3

Structure (SMILES) | inhibition [%]
COc1ccc(C#CC(=O)c2cc(Br)cc(Br)c2O)cc1OC | 50
